From ChEMBL document CHEMBL3112517, “Identification of dihydrostilbenes in Pholidota chinensis as a new scaffold for GABAA receptor modulators” (Bioorg Med Chem, 2014)
Calls of active or inactive are those of the source. The rule behind the calls is not given here.

Experiments:
[1] = (§1) Potency index, ratio of compound activity for modulation of rat GABAA alpha1beta2gamma2S receptor assessed as EC3 to 10 GABA-induced chloride ion current to clotiazepam activity for modulation of GABAA alpha1beta2gamma2S receptor (unknown origin) assessed as potentiation of EC5 to 10 GABA-induced chloride ion current
[2] = organism: Rattus norvegicus; assay: Agonist activity rat GABAA alpha1beta2gamma2S receptor expressed in Xenopus laevis oocytes assessed as potentiation of GABA-induced chloride ion current at holding potential -70 mV at <100 uM compound treated prior to GABA challenge by two-microelectrode voltage clamp assay; assay type: cell-based
[3] = as §1, with “triazolam” for “clotiazepam”
[4] = Modulation of GABAA alpha4beta2gamma2S receptor (unknown origin) expressed in Xenopus laevis oocytes assessed as potentiation of EC3 to 10 GABA-induced chloride ion current at holding potential -70 mV by two-microelectrode voltage clamp assay; assay type: cell-based; settings: Homo sapiens
[5] = (§2) Allosteric modulation of rat GABAA alpha1beta2gamma2S receptor expressed in Xenopus laevis oocytes assessed as potentiation of EC3 to 10 GABA-induced chloride ion current at holding potential -70 mV by two-microelectrode voltage clamp assay; assay type: cell-based
How it was run: (§3)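 Stage V–VI Xenopus laevis oocytes were injected with 50 nL of rat α1, β2 and γ2S cRNA mixed 1:1:10 (about 300–3000 pg/nL per subunit), stored at 18 °C in ND96, and recorded on days 1–5. Two-electrode clamp was at −70 mV in pH 7.4 HEPES bath. Compound was applied by fast perfusion with GABA EC3–10, in 1% DMSO final. Enhancement = I(GABA+Comp)/IGABA − 1.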

[6] = organism: Rattus norvegicus; assay: as §2; assay type: cell-based; how it was run: as §3
[7] = as §1, with “midazolam” for “clotiazepam”
[8] = target: T1, GABA A receptor alpha-2/beta-2/gamma-2 (Homo sapiens, UniProt P18507+P47869+P47870); assay: Modulation of GABAA alpha2beta2gamma2S receptor (unknown origin) expressed in Xenopus laevis oocytes assessed as potentiation of EC3 to 10 GABA-induced chloride ion current at holding potential -70 mV by two-microelectrode voltage clamp assay; assay type: cell-based
T1 sequence (P47870 whole entry): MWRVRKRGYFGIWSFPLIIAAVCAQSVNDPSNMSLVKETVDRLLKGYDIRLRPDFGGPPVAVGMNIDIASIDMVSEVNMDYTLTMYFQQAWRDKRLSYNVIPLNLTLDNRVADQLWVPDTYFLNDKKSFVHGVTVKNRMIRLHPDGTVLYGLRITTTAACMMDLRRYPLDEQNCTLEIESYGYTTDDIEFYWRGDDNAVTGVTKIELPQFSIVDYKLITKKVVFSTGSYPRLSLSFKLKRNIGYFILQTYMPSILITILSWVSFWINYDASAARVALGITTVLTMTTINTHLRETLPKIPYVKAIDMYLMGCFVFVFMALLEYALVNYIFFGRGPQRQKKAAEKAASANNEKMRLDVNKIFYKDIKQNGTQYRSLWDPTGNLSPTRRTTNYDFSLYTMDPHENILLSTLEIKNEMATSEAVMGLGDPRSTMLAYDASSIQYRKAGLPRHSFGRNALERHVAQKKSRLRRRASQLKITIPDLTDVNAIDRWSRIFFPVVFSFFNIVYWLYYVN
T1 sequence (P18507 whole entry): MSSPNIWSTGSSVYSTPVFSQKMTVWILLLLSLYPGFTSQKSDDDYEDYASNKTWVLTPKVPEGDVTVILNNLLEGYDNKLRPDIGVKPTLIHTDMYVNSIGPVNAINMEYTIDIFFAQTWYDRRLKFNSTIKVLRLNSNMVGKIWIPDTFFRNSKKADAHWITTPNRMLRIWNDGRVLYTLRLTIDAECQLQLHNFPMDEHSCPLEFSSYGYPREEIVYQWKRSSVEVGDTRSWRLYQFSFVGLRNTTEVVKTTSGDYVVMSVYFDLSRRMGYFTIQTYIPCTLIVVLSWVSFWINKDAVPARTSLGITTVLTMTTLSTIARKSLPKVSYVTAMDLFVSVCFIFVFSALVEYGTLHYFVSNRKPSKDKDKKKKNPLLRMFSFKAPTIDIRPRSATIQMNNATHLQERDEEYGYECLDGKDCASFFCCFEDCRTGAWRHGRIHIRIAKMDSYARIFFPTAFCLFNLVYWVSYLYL
T1 sequence (P47869 whole entry): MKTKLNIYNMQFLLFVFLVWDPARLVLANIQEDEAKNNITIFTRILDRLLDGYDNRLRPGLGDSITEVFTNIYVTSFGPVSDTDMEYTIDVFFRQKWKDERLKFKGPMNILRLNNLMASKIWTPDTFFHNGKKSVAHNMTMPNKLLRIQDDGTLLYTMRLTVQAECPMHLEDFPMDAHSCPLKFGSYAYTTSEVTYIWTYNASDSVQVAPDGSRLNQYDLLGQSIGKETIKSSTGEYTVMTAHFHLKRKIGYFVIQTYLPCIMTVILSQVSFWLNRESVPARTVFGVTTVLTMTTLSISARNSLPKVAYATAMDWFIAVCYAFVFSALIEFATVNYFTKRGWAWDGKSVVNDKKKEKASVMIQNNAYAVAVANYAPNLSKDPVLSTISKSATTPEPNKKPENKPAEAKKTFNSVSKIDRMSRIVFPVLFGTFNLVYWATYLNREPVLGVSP

[9] = target: T2, GABA A receptor alpha-3/beta-2/gamma-2 (Homo sapiens, UniProt P18507+P34903+P47870); assay: Modulation of GABAA alpha3beta2gamma2S receptor (unknown origin) expressed in Xenopus laevis oocytes assessed as potentiation of EC3 to 10 GABA-induced chloride ion current at holding potential -70 mV by two-microelectrode voltage clamp assay; assay type: cell-based
T2 sequence (P47870 whole entry): T1 sequence (P47870 whole entry)
T2 sequence (P18507 whole entry): T1 sequence (P18507 whole entry)
T2 sequence (P34903 whole entry): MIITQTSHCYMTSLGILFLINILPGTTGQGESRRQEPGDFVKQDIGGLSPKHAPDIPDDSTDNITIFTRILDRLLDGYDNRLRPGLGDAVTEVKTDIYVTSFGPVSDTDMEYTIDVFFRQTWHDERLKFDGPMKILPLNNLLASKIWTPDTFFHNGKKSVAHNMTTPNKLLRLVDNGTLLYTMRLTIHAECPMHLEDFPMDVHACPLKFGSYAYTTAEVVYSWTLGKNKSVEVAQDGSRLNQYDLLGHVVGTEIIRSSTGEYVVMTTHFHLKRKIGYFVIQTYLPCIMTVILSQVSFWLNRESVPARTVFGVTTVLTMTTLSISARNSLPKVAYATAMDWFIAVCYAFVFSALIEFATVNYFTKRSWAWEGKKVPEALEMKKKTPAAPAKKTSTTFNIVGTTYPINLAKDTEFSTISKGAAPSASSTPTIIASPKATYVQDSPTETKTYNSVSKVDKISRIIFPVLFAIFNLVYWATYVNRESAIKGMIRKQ

Ratio [1]: 4 | Activity [2]: inactive | Ratio [3]: 4 | EC50 [4]: 26.2 µM | EC50 [5]: 52.5 µM | Activity [6]: Dose-dependent effect | Ratio [7]: 4 | EC50 [8]: 80.8 µM | EC50 [9]: 67.3 µM
SMILES: COc1cc(O)cc(CCc2cccc(O)c2)c1 [BATATASIN III]
